# In publication PMC3700807 (Planta medica, 2011):
# Like-named read-outs stand apart in the source and are kept apart here.
# Tests used:
# [1] = Cytotoxicity to PMA transformed THP1 cells; format: cell-based; settings: human
# [2] = system: Leishmania donovani amastigotes in THP1 macrophage cultures; assay: Antileishmanial macrophage-amastigote assay; format: cell-based; settings: mean ± S.D. of three observations; for IC50: Leishmania donovani, THP-1, read-out: Leishmania donovani Macrophage-Amastigotes IC50, amastigotes in THP1 macrophage cultures
# [3] = system: Leishmania donovani axenic amastigotes; assay: Antileishmanial assay, axenic amastigotes; format: cell-based; settings: for IC90: Leishmania donovani, 72 h, read-out: Leishmania donovani Axenic Amastigotes IC90
# [4] = system: Leishmania donovani promastigotes; assay: Antileishmanial assay, promastigotes; format: cell-based; settings: for IC90: Leishmania donovani, 72 h, read-out: Leishmania donovani Promastigotes IC90
# [5] = system: Plasmodium falciparum D6 (chloroquine-sensitive clone); assay: In vitro antiplasmodial assay; format: cell-based; settings: for IC50: Plasmodium falciparum, D6, read-out: P. falciparum D6 IC50
# [6] = system: Plasmodium falciparum W2 (chloroquine-resistant clone); assay: In vitro antiplasmodial assay; format: cell-based; settings: for IC50: Plasmodium falciparum, W2, read-out: P. falciparum W2 IC50
# [7] = quoted as basis for basifying to pH 11; no reference given; cited from earlier work
# [8] = system: Cryptococcus neoformans (ATCC 90113); assay: Antimicrobial susceptibility assay, C. neoformans; format: cell-based
# Summary of the method: (§1)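 Yeasts were tested by a modified CLSI broth-dilution method, with growth monitored by optical density. Amphotericin B was the drug control in each assay. IC50 (50% inhibition vs controls) was curve-fitted from duplicate readings. MIC is the lowest concentration allowing no detectable growth. For MFC, 5 μL from each clear well was plated on agar and incubated until growth was seen.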
# C. glabrata (ATCC 90030) = assay: Antimicrobial susceptibility assay, C. glabrata; format: cell-based; settings: highest test concentration 20 μg/mL
# Summary of the method: as §1
# [9] = system: Mycobacterium intracellulare (ATCC 23068); assay: Antimicrobial susceptibility assay, M. intracellulare; format: cell-based
# Summary of the method: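 Mycobacterium intracellulare (ATCC 23068) was tested by a modified broth susceptibility method, with growth detected in medium containing 5% Alamar Blue. IC50 was fitted against untreated controls from duplicate readings. MIC was taken as the lowest concentration with no detectable growth. For MBC, clear wells were subcultured onto agar and incubated until growth appeared. Ciprofloxacin was included as the drug control in each assay.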
# [10] = system: methicillin-resistant S aureus (MRSA, ATCC 33591); assay: Antimicrobial susceptibility assay, MRSA; format: cell-based, Staphylococcus aureus
# Summary of the method: (§2)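 Bacteria were tested by a modified CLSI broth-dilution method, with growth read as optical density. Ciprofloxacin was the drug control in each assay. IC50 (50% inhibition relative to controls) was fitted from duplicate readings. MIC is the lowest concentration with no detectable growth. For MBC, 5 μL from each clear well was transferred to agar and incubated until growth appeared.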
# [11] = system: Aspergillus fumigatus (ATCC 204305); assay: Antimicrobial susceptibility assay, A. fumigatus; format: cell-based
# Summary of the method: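 Broth-dilution susceptibility test in medium with 5% Alamar Blue for growth detection. Amphotericin B was the drug control in each assay. IC50 (50% inhibition vs controls) was curve-fitted from duplicate readings. MIC is the lowest concentration with no detectable growth. For MFC, 5 μL from each clear well was moved to agar and incubated until growth appeared.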
# [12] = system: Candida albicans (ATCC 90028); assay: Antimicrobial susceptibility assay, C. albicans; format: cell-based
# Summary of the method: as §1
# Transformed THP1 cells = assay: Cytotoxicity to PMA transformed THP1 cells; format: cell-based
# C. krusei (ATCC 6258) = assay: Antimicrobial susceptibility assay, C. krusei; format: cell-based; settings: highest test concentration 20 μg/mL
# Summary of the method: as §1
# [13] = system: Staphylococcus aureus (ATCC 29213); assay: Antimicrobial susceptibility assay, S. aureus; format: cell-based
# Summary of the method: as §2
# VERO cells [14] = assay: Cytotoxicity to VERO cells; format: cell-based
# [15] = system: Plasmodium falciparum D6 (chloroquine-sensitive clone); settings: data reported previously; cited from earlier work
# VERO cells [16] = settings: VERO cells cytotoxicity; data reported previously; cited from earlier work
# [17] = system: Plasmodium falciparum W2 (chloroquine-resistant clone); settings: data reported previously; cited from earlier work
# [18] = amastigotes in THP1 macrophage cultures
# [19] = 37 °C, 72 hours, mean ± S.D. of three observations
# [20] = 26 °C, 72 hours, mean ± S.D. of three observations
# [21] = highest test concentration 20 μg/mL
smiles,measurement,setting,value
"N=C(N)c1ccc(OCCCCCOc2ccc(C(=N)N)cc2)cc1 [Pentamidine, reference compound]",IC50,[1]; PMA transformed THP1 cells,> 20 µg/mL
same,IC90,[1]; PMA transformed THP1 cells,> 20 µg/mL
same,IC50,[2],3 µg/mL
same,Leishmania donovani Macrophage-Amastigotes IC50,[2]; [18],2.97 ± 0.44 µg/mL
same,Leishmania donovani Axenic Amastigotes IC50,[3]; [19],2.09 ± 0.37 µg/mL
same,IC90,[3],14.7 ± 2.2 µg/mL
same,Leishmania donovani Promastigotes IC50,[4]; [20],1.06 ± 0.32 µg/mL
same,IC90,[4],3.86 ± 0.41 µg/mL
CCN(CC)CCCC(C)Nc1ccnc2cc(Cl)ccc12 (stereo not drawn) [Chloroquine],IC50,[5],0.017 µg/mL
same,IC50,[6],0.14 µg/mL
"C[C@@H]1N[C@H](CCCCCCCCCCC2=C[C@@H](CCCCCCCCCC[C@@H]3CC[C@@H](O)[C@H](C)N3)[C@@H]3CCCN3C2)CC[C@H]1O [Compound 3, prosopilosine]",IC50,[1],2.33 ± 0.51 µg/mL
same,IC90,[1],3.89 ± 0.51 µg/mL
same,Leishmania donovani Axenic Amastigotes IC50,[3]; [19],0.98 ± 0.12 µg/mL
same,IC90,[3],6.49 ± 0.84 µg/mL
same,Leishmania donovani Promastigotes IC50,[4]; [20],0.17 ± 0.05 µg/mL
same,IC90,[4],6.33 ± 1.07 µg/mL
NCCc1c[nH]c2ccccc12 [tryptamine],pKa,[7],10.2
"C[C@@H]1N[C@H](CCCCCCCCCCc2cc(CCCCCCCCCC[C@@H]3CC[C@H](O)[C@H](C)N3)c3[n+](c2)CCC3)CC[C@@H]1O [Compound 7, juliprosine]",C. neoformans IC50,[8]; [21],0.17 µg/mL
same,C. neoformans MFC,[8]; [21],0.63 µg/mL
same,C. neoformans MIC,[8]; [21],0.63 µg/mL
same,C. glabrata IC50,C. glabrata (ATCC 90030),-/-/- ((-) = Not active at the highest test concentration of 20 μg/mL)
same,C. glabrata MFC,C. glabrata (ATCC 90030),-/-/- ((-) = Not active at the highest test concentration of 20 μg/mL)
same,C. glabrata MIC,C. glabrata (ATCC 90030),-/-/- ((-) = Not active at the highest test concentration of 20 μg/mL)
same,M. intracellulare IC50,[9]; [21],0.80 µg/mL
same,M. intracellulare MBC,[9]; [21],5 µg/mL
same,M. intracellulare MIC,[9]; [21],1.25 µg/mL
same,MRSA IC50,[10]; [21],3.03 µg/mL
same,MRSA MBC,[10]; [21],10 µg/mL
same,MRSA MIC,[10]; [21],5.0 µg/mL
same,A. fumigatus IC50,[11]; [21],-/-/- ((-) = Not active at the highest test concentration of 20 μg/mL)
same,A. fumigatus MFC,[11]; [21],-/-/- ((-) = Not active at the highest test concentration of 20 μg/mL)
same,A. fumigatus MIC,[11]; [21],-/-/- ((-) = Not active at the highest test concentration of 20 μg/mL)
same,C. albicans IC50,[12]; [21],-/-/- ((-) = Not active at the highest test concentration of 20 μg/mL)
same,C. albicans MFC,[12]; [21],-/-/- ((-) = Not active at the highest test concentration of 20 μg/mL)
same,C. albicans MIC,[12]; [21],-/-/- ((-) = Not active at the highest test concentration of 20 μg/mL)
same,Cytotoxicity (Transformed THP1 cells) IC50,Transformed THP1 cells,19.5 ± 1.0 µg/mL
same,Cytotoxicity (Transformed THP1 cells) IC90,Transformed THP1 cells,>20 µg/mL
same,C. krusei IC50,C. krusei (ATCC 6258),-/-/- ((-) = Not active at the highest test concentration of 20 μg/mL)
same,C. krusei MFC,C. krusei (ATCC 6258),-/-/- ((-) = Not active at the highest test concentration of 20 μg/mL)
same,C. krusei MIC,C. krusei (ATCC 6258),-/-/- ((-) = Not active at the highest test concentration of 20 μg/mL)
same,Leishmania donovani Macrophage-Amastigotes IC50,[2]; [18],3.08 ± 0.43 µg/mL
same,Leishmania donovani Macrophage-Amastigotes IC90,[2]; [18],7.89 ± 1.91 µg/mL
same,P. falciparum D6 IC50,[5]; chloroquine-sensitive clone D6,0.17 ± 0.035 µg/mL
same,S. aureus IC50,[13]; [21],3.0 µg/mL
same,S. aureus MBC,[13]; [21],10 µg/mL
same,S. aureus MIC,[13]; [21],5.0 µg/mL
same,VERO IC50,VERO cells [14],>23.8 µg/mL
same,Leishmania donovani Axenic Amastigotes IC50,[3]; [19],2.58 ± 0.37 µg/mL
same,Leishmania donovani Axenic Amastigotes IC90,[3]; [19],29.8 ± 4.3 µg/mL
same,Leishmania donovani Promastigotes IC50,[4]; [20],1.38 ± 0.23 µg/mL
same,Leishmania donovani Promastigotes IC90,[4]; [20],5.85 ± 0.72 µg/mL
same,P. falciparum W2 IC50,[6]; chloroquine-resistant clone W2,0.15 ± 0.06 µg/mL
"O=C(O)c1cn(C2CC2)c2cc(N3CCNCC3)c(F)cc2c1=O [Ciprofloxacin, reference compound]",IC50,"[9]; Mycobacterium intracellulare, ATCC23068, read-out: M. intracellulare IC50",0.25 µg/mL
same,MBC,"[9]; Mycobacterium intracellulare, ATCC23068, read-out: M. intracellulare MBC",> 20 µg/mL
same,MIC,"[9]; Mycobacterium intracellulare, ATCC23068, read-out: M. intracellulare MIC",0.5 µg/mL
same,IC50,"[10]; Staphylococcus aureus, ATCC33591|MRSA, read-out: MRSA IC50",0.08 µg/mL
same,MBC,"[10]; Staphylococcus aureus, ATCC33591|MRSA, read-out: MRSA MBC",1 µg/mL
same,MIC,"[10]; Staphylococcus aureus, ATCC33591|MRSA, read-out: MRSA MIC",0.25 µg/mL
same,IC50,"[13]; Staphylococcus aureus, ATCC29213, read-out: S. aureus IC50",0.1 µg/mL
same,MBC,"[13]; Staphylococcus aureus, ATCC29213, read-out: S. aureus MBC",> 20 µg/mL
"C[C@@H]1N[C@H](CCCCCCCCCCc2cc(CCCCCCCCCC[C@@H]3CC[C@H](O)[C@@H](C)N3)c3[n+](c2)CCC3)CC[C@H]1O [Compound 2, prosopilosidine]",P. falciparum D6 IC50,[15],0.039 ± 0.002 µg/mL
same,VERO IC50,VERO cells [16],>23.8 µg/mL
same,IC50,[1]; PMA transformed THP1 cells,9.49 ± 2.25 µg/mL
same,IC90,[1]; PMA transformed THP1 cells,> 20 µg/mL
same,IC50,[2],3.23 ± 0.54 µg/mL
same,P. falciparum W2 IC50,[17],0.095 ± 0.002 µg/mL
same,IC90,[3],25.4 ± 5.3 µg/mL
same,IC90,[4],4.17 ± 0.54 µg/mL
"C[C@@H]1[C@H](O)[C@@H](C)/C=C/C=C/C=C/C=C/C=C/C=C/C=C/[C@H](O[C@@H]2O[C@H](C)[C@@H](O)[C@H](N)[C@@H]2O)C[C@@H]2O[C@](O)(C[C@@H](O)C[C@@H](O)[C@H](O)CC[C@@H](O)C[C@@H](O)CC(=O)O[C@H]1C)C[C@H](O)[C@H]2C(=O)O [Amphotericin B, reference compound]",IC50,"[8]; Cryptococcus neoformans, ATCC90113, read-out: C. neoformans IC50",0.32 µg/mL
same,MFC,"[8]; Cryptococcus neoformans, ATCC90113, read-out: C. neoformans MFC",1.25 µg/mL
same,MIC,"[8]; Cryptococcus neoformans, ATCC90113, read-out: C. neoformans MIC",1.25 µg/mL
same,IC50,"[11]; Aspergillus fumigatus, ATCC204305, read-out: A. fumigatus IC50",0.72 µg/mL
same,MFC,"[11]; Aspergillus fumigatus, ATCC204305, read-out: A. fumigatus MFC",2.5 µg/mL
same,MIC,"[11]; Aspergillus fumigatus, ATCC204305, read-out: A. fumigatus MIC",1.25 µg/mL
same,IC50,"[12]; Candida albicans, ATCC90028, read-out: C. albicans IC50",0.13 µg/mL
same,MFC,"[12]; Candida albicans, ATCC90028, read-out: C. albicans MFC",0.63 µg/mL
same,IC50,[1]; PMA transformed THP1 cells,3.34 ± 0.41 µg/mL
same,IC90,[1]; PMA transformed THP1 cells,8.05 ± 1.33 µg/mL
same,IC50,[2],0.14 ± 0.02 µg/mL
same,IC90,[3],0.97 ± 0.14 µg/mL
"C[C@@H]1N[C@H](CCCCCCCCCCc2cc(CCCCCCCCCC[C@H]3CC[C@@H](O)[C@@H](C)N3)c[n+]3c2CCC3)CC[C@H]1O [Compound 5, isoprosopilosidine]",IC50,[1]; PMA transformed THP1 cells,7.92 ± 1.22 µg/mL
same,IC90,[1]; PMA transformed THP1 cells,19 µg/mL
same,IC50,[2],5.87 ± 0.76 µg/mL
same,IC90,[3],24.8 ± 3.7 µg/mL
same,IC90,[4],4.52 ± 0.74 µg/mL
C[C@@H]1CC[C@H]2[C@@H](C)C(=O)O[C@@H]3O[C@@]4(C)CC[C@@H]1[C@]32OO4 [Artemisinin],IC50,[5],0.016 µg/mL
same,IC50,[6],0.017 µg/mL
"C[C@H]1N[C@@H](CCCCCCCCCCC2=C[C@@H](CCCCCCCCCC[C@H]3CC[C@@H](O)[C@@H](C)N3)[C@@H]3CCCN3C2)CC[C@H]1O [Compound 6, juliprosopine]",P. falciparum D6 IC50,[15],0.22 ± 0.025 µg/mL
same,VERO IC50,VERO cells [16],5 µg/mL
same,IC50,[1],3.43 ± 0.32 µg/mL
same,IC90,[1],7.89 ± 1.2 µg/mL
same,P. falciparum W2 IC50,[17],0.38 ± 0.05 µg/mL
same,Leishmania donovani Axenic Amastigotes IC50,[3]; [19],1.92 ± 0.19 µg/mL
same,IC90,[3],6.25 ± 0.47 µg/mL
same,Leishmania donovani Promastigotes IC50,[4]; [20],0.29 ± 0.05 µg/mL
same,IC90,[4],1.14 ± 0.21 µg/mL
